For test [1], the target named is T1, Tyrosine-protein phosphatase non-receptor type 1 (Homo sapiens) (UniProt P18031).
T1 sequence (whole entry): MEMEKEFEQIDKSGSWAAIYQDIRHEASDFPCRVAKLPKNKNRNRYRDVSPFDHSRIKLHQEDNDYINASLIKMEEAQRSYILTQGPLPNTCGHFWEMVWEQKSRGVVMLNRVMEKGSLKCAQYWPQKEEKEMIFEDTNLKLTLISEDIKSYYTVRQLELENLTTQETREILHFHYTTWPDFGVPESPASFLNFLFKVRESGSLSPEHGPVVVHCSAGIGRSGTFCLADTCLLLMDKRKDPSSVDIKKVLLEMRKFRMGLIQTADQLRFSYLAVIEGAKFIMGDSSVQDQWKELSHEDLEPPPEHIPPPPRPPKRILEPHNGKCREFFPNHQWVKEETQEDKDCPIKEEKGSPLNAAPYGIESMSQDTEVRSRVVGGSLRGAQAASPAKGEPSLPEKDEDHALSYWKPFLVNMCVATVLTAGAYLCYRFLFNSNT
Nature of the test: Inhibition of recombinant PTP1B at 20 ug/mL. In outline: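 pNPP hydrolysis by recombinant enzyme in 50 mM MOPS pH 6.5 with 2 mM pNPP. Read continuously at 405 nm for 2 min at 30 °C, and initial rate taken from early linear region. Inhibitor tested at 20 μg/mL. Mean of three experiments.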

Test [2] addresses T2, Tyrosine-protein phosphatase non-receptor type 1 (Homo sapiens, UniProt P18031).
T2 sequence (P18031 whole entry): T1 sequence (whole entry)
Put plainly: Inhibition of recombinant PTP1B. The procedure, abridged:
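Recombinant enzyme, 30 nM, with 2 mM pNPP in 50 mM MOPS pH 6.5. Hydrolysis followed continuously at 405 nm for 2 min at 30 °C, and initial rate taken from early linear region. Inhibitor diluted around estimated IC50. IC50 from nonlinear fit of % inhibition vs [I] with Hill equation. Mean of three experiments, SD given.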

These results are taken from ChEMBL document CHEMBL1152189, “Beta-C-glycosiduronic acids and beta-C-glycosyl compounds: new PTP1B inhibitors” (Bioorg Med Chem Lett, 2008).

Usually inhibition stands for the percentage by which the read-out fell short of the control. For orientation: IC50 means the concentration needed to halve the response being measured. On to `COc1ccc(OC)c([C@@H]2O[C@H](CNC(=O)c3ccccc3)[C@@H](OC(C)=O)[C@H](OC(=O)c3ccccc3)[C@H]2OC(=O)c2ccccc2)c1`, for which the inhibition in test [1] amounted to 83.4%. Also, the IC50 in test [2] was 4.52 µM.

In the case of `CC(=O)O[C@H]1[C@@H](OC(C)=O)[C@@H](C(=O)O)O[C@@H](C2=CC(=O)c3ccccc3C2=O)[C@@H]1OC(C)=O`, in test [1], the inhibition is 88.2%. Also, in test [2], the IC50 amounted to 16.6 µM.

As for `O=C(O[C@H]1[C@@H](OC(=O)c2ccccc2)[C@@H](C(=O)O)O[C@@H](C2=CC(=O)c3ccccc3C2=O)[C@@H]1OC(=O)c1ccccc1)c1ccccc1`, the inhibition in test [1] worked out at 99.5%. The IC50 in test [2] amounted to 1.12 µM.

As for `COc1cc([C@@H]2O[C@H](CNC(=O)c3ccccc3C(=O)O)[C@@H](OC(=O)c3ccccc3)[C@H](OC(=O)c3ccccc3)[C@H]2OC(=O)c2ccccc2)c(OC)c2ccccc12`, in test [1], the inhibition stood at 92.1%. In addition, the IC50 in test [2] was determined as 0.77 µM.

Consider `CC(=O)O[C@H]1[C@@H](OC(C)=O)[C@@H](C(=O)O)O[C@@H](C2=CC(=O)C=CC2=O)[C@@H]1OC(C)=O`, for which, in test [1], the inhibition was 70.3%. Also, the IC50 in test [2] was found to be 27.6 µM.

Turning to `CC(=O)O[C@@H]1[C@@H](OC(C)=O)[C@H](C2=CC(=O)c3ccccc3C2=O)O[C@H](C(=O)O)[C@H]1OC(C)=O`, in test [1], the inhibition was 83.1%. Besides, the half-inhibitory concentration (IC50) in test [2] stood at 15.9 µM.

As to `COc1cc([C@@H]2O[C@H](CN=[N+]=[N-])[C@@H](OC(=O)c3ccccc3)[C@H](OC(=O)c3ccccc3)[C@H]2OC(=O)c2ccccc2)c(OC)c2ccccc12`, the inhibition in test [1] came to 96.5%. Besides, the IC50 in test [2] amounted to 2.36 µM.

In the case of `COc1ccc(OC)c([C@@H]2O[C@H](CNC(=O)c3ccccc3)[C@@H](O)[C@H](OC(=O)c3ccccc3)[C@H]2OC(=O)c2ccccc2)c1`, in test [1], the inhibition stood at 94.9%. For the same molecule, the IC50 in test [2] worked out at 4.13 µM.

In the case of `CC(=O)O[C@@H]1[C@@H](OC(C)=O)[C@H](C2=CC(=O)C=CC2=O)O[C@H](C(=O)O)[C@H]1OC(C)=O`, the inhibition in test [1] turned out to be 84.7%. Moreover, the half-maximal inhibitory concentration (IC50) in test [2] is 20.4 µM.

For `COc1ccc(OC)c([C@@H]2O[C@H](CNC(=O)c3ccccc3)[C@@H](OC(C)=O)[C@H](OC(C)=O)[C@H]2OC(C)=O)c1`, the inhibition in test [1] came out at 12.1%.

For the molecule `COc1ccc(OC)c([C@@H]2O[C@H](COC(C)=O)[C@H](NC(=O)c3ccccc3C(=O)O)[C@H](OC(C)=O)[C@H]2OC(C)=O)c1`, the inhibition in test [1] was found to be 49.5%.

In the case of `CC(=O)O[C@@H]1[C@@H](OC(C)=O)[C@H](C2=CC(=O)C=CC2=O)O[C@H](CNC(=O)c2ccccc2)[C@H]1OC(C)=O`, the inhibition in test [1] is 26.6%.

Regarding `O=C1C=CC(=O)C([C@@H]2O[C@H](CNC(=O)c3ccccc3)[C@@H](O)[C@H](OC(=O)c3ccccc3)[C@H]2OC(=O)c2ccccc2)=C1`, the inhibition in test [1] stood at 94.1%. Also, the half-maximal inhibitory concentration (IC50) in test [2] was 5.27 µM.

Consider `COc1ccc(OC)c([C@@H]2O[C@H](CNC(=O)c3ccccc3C(=O)O)[C@@H](OC(=O)c3ccccc3)[C@H](OC(=O)c3ccccc3)[C@H]2OC(=O)c2ccccc2)c1`, for which, in test [1], the inhibition was found to be 99.7%. In test [2], the IC50 is 2.44 µM.
